From PMC3809033 (Clinical pharmacology and therapeutics, 2011)

What was measured:
[1] = molecular target: norepinephrine transporter (Homo sapiens, UniProt P23975); experiment: radioligand competition binding; conditions: read-out: [drawing 1] / In vitro; Cheng-Prusoff; details in supplement
How it was run: (§1)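 Test compound (purity >98%) was run in competition against radioligand binding at six concentrations from 10 nmol/l to 100 μmol/l to build concentration–response curves. IC50 (50% displacement of bound radioligand) was obtained by nonlinear fitting. Ki was derived with Cheng–Prusoff, using free radioligand concentration and each radioligand's KD, and expressed as pKi.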

[2] = molecular target: 5-HT2B receptor (Homo sapiens, UniProt P41595); experiment: radioligand competition binding; conditions: read-out: [drawing 1] / In vitro; Cheng-Prusoff; details in supplement
How it was run: as §1

[3] = molecular target: dopamine transporter (DAT) (Homo sapiens, UniProt Q01959); experiment: radioligand competition binding; conditions: read-out: [drawing 1] / In vitro; Cheng-Prusoff; details in supplement
How it was run: as §1

[4] = molecular target: 5-HT7 receptor (Homo sapiens, UniProt P34969); experiment: radioligand competition binding; conditions: read-out: [drawing 1] / In vitro; Cheng-Prusoff; details in supplement
How it was run: as §1

[5] = molecular target: 5-HT6 receptor (Homo sapiens, UniProt P50406); experiment: radioligand competition binding; conditions: read-out: [drawing 1] / In vitro; Cheng-Prusoff; details in supplement
How it was run: as §1

[6] = molecular target: T1, 5-HT2C receptor (Homo sapiens, UniProt P28335); experiment: radioligand competition binding; conditions: read-out: [drawing 1] / In vitro; Cheng-Prusoff; details in supplement
T1 sequence (P28335 33-458): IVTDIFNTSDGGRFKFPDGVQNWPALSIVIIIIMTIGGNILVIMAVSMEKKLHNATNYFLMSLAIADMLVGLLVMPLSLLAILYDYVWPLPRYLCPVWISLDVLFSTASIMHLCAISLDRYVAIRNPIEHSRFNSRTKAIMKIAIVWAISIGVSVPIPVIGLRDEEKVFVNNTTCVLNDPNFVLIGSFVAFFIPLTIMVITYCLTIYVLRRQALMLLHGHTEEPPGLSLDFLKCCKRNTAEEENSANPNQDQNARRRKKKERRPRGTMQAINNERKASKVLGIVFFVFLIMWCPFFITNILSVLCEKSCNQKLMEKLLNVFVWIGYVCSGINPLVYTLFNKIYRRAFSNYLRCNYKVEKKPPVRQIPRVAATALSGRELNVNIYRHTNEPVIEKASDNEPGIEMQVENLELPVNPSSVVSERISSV
How it was run: as §1

[7] = molecular target: serotonin transporter (Homo sapiens, UniProt P31645); experiment: radioligand competition binding; conditions: read-out: [drawing 1] / In vitro; Cheng-Prusoff; details in supplement
How it was run: as §1

[8] = molecular target: 5-HT2A receptor (Homo sapiens, UniProt P28223); experiment: inositol phosphate release, antagonist mode; assay type: cell-based; conditions: receptor activated by 1 μmol/l 5-HT
Sequence of 5-HT2A receptor (P28223 whole entry): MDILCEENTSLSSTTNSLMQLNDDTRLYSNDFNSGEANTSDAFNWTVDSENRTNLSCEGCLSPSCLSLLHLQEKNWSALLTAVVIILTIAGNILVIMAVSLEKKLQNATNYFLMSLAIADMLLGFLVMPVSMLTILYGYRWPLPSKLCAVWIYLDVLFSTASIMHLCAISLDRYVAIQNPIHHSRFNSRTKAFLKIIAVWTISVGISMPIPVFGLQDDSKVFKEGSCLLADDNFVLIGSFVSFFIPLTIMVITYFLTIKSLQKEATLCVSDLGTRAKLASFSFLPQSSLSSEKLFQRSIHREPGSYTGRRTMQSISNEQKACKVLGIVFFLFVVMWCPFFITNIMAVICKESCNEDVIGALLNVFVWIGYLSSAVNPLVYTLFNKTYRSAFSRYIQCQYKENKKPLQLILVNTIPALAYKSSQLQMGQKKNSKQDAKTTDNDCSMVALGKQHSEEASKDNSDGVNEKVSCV

Sequence of 5-HT7 receptor (P34969 whole entry): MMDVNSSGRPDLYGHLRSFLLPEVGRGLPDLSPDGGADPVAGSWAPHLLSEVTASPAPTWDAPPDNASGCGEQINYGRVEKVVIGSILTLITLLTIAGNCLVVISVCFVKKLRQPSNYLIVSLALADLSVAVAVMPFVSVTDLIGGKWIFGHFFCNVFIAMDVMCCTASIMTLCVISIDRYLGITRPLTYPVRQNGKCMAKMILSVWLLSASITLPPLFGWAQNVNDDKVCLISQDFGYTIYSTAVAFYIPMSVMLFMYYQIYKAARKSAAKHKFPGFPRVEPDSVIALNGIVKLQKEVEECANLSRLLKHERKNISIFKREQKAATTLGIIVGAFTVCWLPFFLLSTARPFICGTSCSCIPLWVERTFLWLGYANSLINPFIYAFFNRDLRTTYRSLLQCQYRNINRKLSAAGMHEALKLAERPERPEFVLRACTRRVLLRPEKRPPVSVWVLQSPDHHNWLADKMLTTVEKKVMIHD
Sequence of norepinephrine transporter (P23975 whole entry): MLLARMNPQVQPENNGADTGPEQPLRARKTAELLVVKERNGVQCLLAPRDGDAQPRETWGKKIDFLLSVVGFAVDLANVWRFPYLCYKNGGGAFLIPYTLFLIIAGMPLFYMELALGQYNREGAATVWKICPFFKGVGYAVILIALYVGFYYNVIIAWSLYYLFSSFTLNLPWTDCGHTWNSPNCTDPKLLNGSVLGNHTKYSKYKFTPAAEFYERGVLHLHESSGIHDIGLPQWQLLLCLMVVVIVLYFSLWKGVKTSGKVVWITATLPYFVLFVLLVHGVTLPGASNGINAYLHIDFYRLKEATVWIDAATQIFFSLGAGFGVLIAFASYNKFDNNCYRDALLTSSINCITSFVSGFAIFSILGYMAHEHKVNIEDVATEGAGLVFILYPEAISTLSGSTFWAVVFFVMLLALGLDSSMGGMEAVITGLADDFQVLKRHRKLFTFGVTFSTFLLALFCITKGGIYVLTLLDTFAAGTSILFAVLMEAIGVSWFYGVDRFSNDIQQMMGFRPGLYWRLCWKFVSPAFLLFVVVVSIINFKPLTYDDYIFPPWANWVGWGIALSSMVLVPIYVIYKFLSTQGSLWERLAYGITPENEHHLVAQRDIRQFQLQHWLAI
Sequence of 5-HT2B receptor (P41595 whole entry): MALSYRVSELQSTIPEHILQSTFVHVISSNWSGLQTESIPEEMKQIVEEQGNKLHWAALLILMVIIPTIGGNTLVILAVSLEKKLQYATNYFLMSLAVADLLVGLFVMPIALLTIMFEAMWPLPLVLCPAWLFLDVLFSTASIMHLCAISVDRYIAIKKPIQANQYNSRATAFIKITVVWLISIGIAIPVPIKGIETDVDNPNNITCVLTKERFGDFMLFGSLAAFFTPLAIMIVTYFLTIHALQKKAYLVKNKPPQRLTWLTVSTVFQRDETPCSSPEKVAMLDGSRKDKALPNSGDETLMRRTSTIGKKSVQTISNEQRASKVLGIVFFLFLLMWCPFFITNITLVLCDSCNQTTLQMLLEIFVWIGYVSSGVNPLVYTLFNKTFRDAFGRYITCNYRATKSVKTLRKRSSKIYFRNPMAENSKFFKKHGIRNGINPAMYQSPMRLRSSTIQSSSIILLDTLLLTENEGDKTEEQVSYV
Sequence of serotonin transporter (P31645 whole entry): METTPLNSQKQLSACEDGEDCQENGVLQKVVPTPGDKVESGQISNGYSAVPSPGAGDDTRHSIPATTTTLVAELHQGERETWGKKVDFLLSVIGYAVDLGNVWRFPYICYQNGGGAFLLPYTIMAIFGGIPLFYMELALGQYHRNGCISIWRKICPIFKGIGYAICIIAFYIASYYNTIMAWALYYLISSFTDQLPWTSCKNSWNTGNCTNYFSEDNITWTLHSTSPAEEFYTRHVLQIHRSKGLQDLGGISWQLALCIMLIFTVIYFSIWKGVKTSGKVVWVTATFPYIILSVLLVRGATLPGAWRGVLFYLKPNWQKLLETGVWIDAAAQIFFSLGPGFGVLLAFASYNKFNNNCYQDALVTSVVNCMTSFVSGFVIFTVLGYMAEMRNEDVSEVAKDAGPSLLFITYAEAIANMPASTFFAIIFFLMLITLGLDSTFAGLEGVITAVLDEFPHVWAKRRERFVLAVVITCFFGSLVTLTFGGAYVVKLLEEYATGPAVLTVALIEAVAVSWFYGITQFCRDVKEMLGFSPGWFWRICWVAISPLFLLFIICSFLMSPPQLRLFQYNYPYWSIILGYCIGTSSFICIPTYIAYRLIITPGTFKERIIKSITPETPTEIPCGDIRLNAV
Sequence of 5-HT6 receptor (P50406 whole entry): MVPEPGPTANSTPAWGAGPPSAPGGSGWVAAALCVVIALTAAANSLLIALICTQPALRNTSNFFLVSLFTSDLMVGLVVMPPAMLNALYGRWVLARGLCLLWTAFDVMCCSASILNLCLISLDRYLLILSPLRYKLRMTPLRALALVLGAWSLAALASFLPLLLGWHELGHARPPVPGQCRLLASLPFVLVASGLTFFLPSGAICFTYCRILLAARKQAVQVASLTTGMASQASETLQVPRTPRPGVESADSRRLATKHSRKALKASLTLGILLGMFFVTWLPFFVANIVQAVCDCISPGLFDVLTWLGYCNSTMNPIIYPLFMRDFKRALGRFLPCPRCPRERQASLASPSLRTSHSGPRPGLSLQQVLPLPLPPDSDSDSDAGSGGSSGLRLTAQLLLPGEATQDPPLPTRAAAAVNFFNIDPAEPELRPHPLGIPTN
Sequence of dopamine transporter (DAT) (Q01959 whole entry): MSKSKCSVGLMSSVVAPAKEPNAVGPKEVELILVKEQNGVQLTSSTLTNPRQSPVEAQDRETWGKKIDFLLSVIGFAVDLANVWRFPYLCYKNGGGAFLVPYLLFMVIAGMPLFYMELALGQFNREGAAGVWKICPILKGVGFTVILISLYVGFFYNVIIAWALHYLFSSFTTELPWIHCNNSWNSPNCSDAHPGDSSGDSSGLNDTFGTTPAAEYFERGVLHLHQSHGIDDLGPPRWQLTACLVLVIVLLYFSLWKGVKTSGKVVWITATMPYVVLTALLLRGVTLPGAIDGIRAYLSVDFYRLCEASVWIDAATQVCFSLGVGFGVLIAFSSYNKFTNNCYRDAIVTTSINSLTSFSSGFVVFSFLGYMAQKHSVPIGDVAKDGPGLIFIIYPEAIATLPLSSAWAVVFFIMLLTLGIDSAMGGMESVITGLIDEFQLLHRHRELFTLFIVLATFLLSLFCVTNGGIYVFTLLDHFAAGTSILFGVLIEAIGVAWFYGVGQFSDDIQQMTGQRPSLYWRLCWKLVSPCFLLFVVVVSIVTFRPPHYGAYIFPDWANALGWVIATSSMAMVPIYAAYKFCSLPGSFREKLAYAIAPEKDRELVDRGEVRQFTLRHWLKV

SMILES: CN(C)CCC=C1c2ccccc2C=Cc2ccccc21 [cyclobenzaprine]
- Ki [1]: 36 nM
- Ki [2]: 154 nM
- Ki [3]: 5490 nM
- Ki [4]: 151 nM
- Ki [5]: 145 nM
- Ki [6]: 57 nM
- Ki [7]: 108 nM
- Kb [8]: 28.8 ± 2.49 nM
